From ChEMBL document CHEMBL3826910, “Discovery of 3-(5'-Substituted)-Benzimidazole-5-(1-(3,5-dichloropyridin-4-yl)ethoxy)-1H-indazoles as Potent Fibroblast Growth Factor Receptor Inhibitors: Design, Synthesis, and Biological Evaluation” (J Med Chem, 2016)
pIC50: −log10 of the molar value. Active and inactive are the calls of the source. No cut-off for these calls is given here.

Columns and labels:
[1] = AUC (0 to infinity) in Sprague-Dawley rat at 5 mg/kg, po; assay type: ADME, organism-based; parameters: dose 5 mg/kg, route oral, time infinity; conditions: in vivo
Summary of the method: (§1)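 Male SD rats (n = 3) dosed orally by gavage at 5 mg/kg as a suspension in 0.5% CMC-Na. Quantified by LC-MS/MS. An IV arm (1 mg/kg) was run in parallel.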

[2] = Cmax in Sprague-Dawley rat at 5 mg/kg, po; assay type: ADME, organism-based; parameters: dose 5 mg/kg, route oral; conditions: in vivo; summary of the method: as §1
[3] = biological target: Fibroblast growth factor receptor 3 (Homo sapiens, UniProt P22607); test: Inhibition of recombinant human FGFR3 using poly (Glu, Tyr) 4:1 as substrate after 60 mins by ELISA
Sequence of Fibroblast growth factor receptor 3 (P22607 whole entry): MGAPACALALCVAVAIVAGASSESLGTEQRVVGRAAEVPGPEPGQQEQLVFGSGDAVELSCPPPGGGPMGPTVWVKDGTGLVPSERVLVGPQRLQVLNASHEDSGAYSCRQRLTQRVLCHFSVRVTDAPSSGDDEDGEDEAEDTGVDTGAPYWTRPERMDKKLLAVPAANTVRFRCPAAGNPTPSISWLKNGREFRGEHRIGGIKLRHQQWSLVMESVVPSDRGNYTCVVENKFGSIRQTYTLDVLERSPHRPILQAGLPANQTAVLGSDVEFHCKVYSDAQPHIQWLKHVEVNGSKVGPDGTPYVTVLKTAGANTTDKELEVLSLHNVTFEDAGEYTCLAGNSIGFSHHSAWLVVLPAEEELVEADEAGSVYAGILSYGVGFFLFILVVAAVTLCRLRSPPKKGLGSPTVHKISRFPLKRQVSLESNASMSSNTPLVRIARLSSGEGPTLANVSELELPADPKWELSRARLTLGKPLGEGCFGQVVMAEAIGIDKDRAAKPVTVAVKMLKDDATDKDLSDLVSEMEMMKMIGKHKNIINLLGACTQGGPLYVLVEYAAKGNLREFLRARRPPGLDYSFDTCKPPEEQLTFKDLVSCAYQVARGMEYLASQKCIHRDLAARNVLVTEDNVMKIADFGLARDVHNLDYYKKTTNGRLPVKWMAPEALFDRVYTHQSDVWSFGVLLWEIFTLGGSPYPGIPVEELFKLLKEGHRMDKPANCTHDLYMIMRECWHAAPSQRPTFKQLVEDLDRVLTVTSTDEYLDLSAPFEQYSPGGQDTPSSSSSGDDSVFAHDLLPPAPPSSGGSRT
Summary of the method: (§2)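 Purified recombinant kinases tested by ELISA on plates pre-coated with 20 µg/mL poly(Glu,Tyr) 4:1. Reaction run 60 min at 37 °C. Read-out: PY99 anti-phosphotyrosine antibody, HRP anti-mouse IgG and o-phenylenediamine/H2O2, with A490 measured. IC50 from inhibition curves, two independent experiments.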

[4] = biological target: Proto-oncogene tyrosine-protein kinase receptor Ret (Homo sapiens, UniProt P07949); test: Inhibition of recombinant human RET using poly (Glu, Tyr) 4:1 as substrate after 60 mins by ELISA; summary of the method: as §2
[5] = Tmax in Sprague-Dawley rat at 5 mg/kg, po; assay type: ADME, organism-based; conditions: in vivo; summary of the method: as §1
[6] = Half life in Sprague-Dawley rat at 1 mg/kg, iv; assay type: ADME, organism-based; conditions: in vivo
[7] = AUC (0 to infinity) in Sprague-Dawley rat at 1 mg/kg, iv; assay type: ADME, organism-based; parameters: dose 1 mg/kg, time infinity, route intravenous; conditions: in vivo
cells [8] = conditions: Homo sapiens, KG-1, 72 h
[9] = Clearance in Sprague-Dawley rat at 1 mg/kg, iv; assay type: ADME, organism-based; conditions: in vivo
[10] = biological target: Fibroblast growth factor receptor 4 (Homo sapiens, UniProt P22455); test: Inhibition of recombinant human FGFR4 using poly (Glu, Tyr) 4:1 as substrate after 60 mins by ELISA; summary of the method: as §2
[11] = biological target: Vascular endothelial growth factor receptor 2 (Homo sapiens, UniProt P35968); test: Inhibition of recombinant human VEGFR2 using poly (Glu, Tyr) 4:1 as substrate after 60 mins by ELISA
Sequence of Vascular endothelial growth factor receptor 2 (P35968 whole entry): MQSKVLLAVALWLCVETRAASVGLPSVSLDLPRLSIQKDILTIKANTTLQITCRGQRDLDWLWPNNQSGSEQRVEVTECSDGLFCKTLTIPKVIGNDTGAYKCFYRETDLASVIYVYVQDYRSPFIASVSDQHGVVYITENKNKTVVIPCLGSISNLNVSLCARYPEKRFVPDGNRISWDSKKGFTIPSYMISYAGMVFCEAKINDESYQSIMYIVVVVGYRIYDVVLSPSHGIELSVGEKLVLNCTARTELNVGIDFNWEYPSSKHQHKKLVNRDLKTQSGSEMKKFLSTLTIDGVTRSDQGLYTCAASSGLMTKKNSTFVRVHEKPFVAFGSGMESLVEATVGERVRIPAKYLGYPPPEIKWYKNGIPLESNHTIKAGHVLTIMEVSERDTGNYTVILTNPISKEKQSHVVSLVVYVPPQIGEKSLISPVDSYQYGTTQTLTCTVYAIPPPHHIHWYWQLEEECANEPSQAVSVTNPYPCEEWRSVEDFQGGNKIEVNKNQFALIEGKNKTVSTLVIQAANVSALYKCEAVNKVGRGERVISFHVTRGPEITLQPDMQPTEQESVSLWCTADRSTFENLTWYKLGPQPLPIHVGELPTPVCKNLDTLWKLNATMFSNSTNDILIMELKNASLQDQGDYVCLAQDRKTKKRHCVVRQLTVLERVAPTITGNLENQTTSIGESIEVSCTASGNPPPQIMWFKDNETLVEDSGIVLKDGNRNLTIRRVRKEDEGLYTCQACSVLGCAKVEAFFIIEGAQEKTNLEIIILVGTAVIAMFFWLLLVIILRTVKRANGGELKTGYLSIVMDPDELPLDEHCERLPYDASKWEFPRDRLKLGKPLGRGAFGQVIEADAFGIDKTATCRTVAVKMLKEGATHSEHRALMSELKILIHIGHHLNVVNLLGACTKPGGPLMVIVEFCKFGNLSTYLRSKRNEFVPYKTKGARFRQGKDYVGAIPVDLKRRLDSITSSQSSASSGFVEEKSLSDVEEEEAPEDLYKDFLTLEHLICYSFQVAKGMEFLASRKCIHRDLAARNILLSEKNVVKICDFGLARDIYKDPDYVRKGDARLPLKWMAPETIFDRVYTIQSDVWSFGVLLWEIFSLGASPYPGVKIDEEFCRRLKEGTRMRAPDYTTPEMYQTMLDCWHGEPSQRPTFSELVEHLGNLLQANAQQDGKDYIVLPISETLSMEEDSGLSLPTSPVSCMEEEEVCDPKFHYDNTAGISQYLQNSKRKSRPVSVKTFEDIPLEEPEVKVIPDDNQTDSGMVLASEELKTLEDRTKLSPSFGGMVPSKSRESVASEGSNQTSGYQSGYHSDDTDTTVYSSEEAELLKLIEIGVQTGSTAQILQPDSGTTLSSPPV

[12] = biological target: Platelet-derived growth factor receptor beta (Homo sapiens, UniProt P09619); test: Inhibition of recombinant human PDGFRbeta using poly (Glu, Tyr) 4:1 as substrate after 60 mins by ELISA; summary of the method: as §2
[13] = biological target: T1, Fibroblast growth factor receptor 1 (Homo sapiens, UniProt P11362); test: Inhibition of recombinant human FGFR1 using poly (Glu, Tyr) 4:1 as substrate after 60 mins by ELISA
Target sequence in this assay (P11362 whole entry): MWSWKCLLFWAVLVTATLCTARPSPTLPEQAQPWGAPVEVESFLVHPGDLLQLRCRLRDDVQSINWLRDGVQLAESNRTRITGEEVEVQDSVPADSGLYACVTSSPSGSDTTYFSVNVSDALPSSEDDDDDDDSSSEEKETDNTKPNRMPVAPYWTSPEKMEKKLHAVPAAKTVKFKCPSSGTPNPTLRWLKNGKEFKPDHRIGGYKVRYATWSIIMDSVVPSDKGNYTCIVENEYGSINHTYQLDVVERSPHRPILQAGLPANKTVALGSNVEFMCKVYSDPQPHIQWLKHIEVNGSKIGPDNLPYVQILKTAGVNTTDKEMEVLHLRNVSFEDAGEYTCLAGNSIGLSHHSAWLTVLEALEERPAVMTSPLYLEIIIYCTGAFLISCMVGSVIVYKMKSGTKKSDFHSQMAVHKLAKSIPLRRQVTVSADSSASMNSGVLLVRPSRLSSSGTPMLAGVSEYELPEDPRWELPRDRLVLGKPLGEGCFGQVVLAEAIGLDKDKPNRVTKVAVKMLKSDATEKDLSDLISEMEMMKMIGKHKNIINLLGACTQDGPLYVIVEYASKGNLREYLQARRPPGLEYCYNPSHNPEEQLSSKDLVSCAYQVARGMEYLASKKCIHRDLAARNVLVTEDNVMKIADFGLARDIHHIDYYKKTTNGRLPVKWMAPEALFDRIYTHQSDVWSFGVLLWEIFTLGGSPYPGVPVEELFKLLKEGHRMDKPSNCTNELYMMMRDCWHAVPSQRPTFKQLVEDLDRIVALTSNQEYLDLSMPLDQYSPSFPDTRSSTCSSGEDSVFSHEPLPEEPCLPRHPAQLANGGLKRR

[14] = biological target: T2, Fibroblast growth factor receptor 2 (Homo sapiens, UniProt P21802); test: Inhibition of FGFR2 in human SNU15 cells assessed as reduction of PLCgamma phosphorylation at 0.1 to 10 nM after 2 hrs by Western blot method; assay type: cell-based
Target sequence in this assay (P21802 22-821 limits assumed): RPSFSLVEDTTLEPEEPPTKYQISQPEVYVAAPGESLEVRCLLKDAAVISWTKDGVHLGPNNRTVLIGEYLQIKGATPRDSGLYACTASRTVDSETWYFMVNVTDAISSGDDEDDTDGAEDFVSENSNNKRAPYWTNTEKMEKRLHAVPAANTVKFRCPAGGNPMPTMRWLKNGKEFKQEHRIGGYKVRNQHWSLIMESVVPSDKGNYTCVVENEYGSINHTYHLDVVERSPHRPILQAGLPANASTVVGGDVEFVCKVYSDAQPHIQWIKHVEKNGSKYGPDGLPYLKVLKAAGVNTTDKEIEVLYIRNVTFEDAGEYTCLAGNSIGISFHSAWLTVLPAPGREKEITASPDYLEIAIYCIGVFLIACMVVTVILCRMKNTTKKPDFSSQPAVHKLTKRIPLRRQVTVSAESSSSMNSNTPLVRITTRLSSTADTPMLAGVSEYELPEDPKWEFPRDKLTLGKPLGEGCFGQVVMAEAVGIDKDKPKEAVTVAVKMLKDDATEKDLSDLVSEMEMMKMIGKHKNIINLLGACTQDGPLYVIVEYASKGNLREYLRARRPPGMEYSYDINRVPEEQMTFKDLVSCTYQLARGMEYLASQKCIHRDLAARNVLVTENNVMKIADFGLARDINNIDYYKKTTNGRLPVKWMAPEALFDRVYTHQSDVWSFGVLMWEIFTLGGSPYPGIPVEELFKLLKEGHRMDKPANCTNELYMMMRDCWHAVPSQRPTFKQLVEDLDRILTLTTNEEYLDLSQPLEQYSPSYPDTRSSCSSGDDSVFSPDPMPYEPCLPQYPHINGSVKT

NCI-H1581 [15] = test: Antitumor activity against human NCI-H1581 cells xenografted in nude mouse assessed as tumor growth inhibition at 10 mg/kg, po qd administered for 21 days measured on day 21 post last dose relative to vehicle-treated control; assay type: functional; conditions: 504 h, read-out: TGI
Summary of the method: (§3)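 Female nude mice (4–6 weeks) housed under SPF conditions. NCI-H1581 tumours were first grown from 5 × 10^6 cells s.c., and 1.5 mm3 fragments were then transplanted s.c. into the right flank. At 115 mm3, mice were randomized and given vehicle or compound orally once daily for 21 days (2 or 10 mg/kg). Tumours were measured by caliper twice weekly, with TV = length × width²/2.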

[16] = biological target: T2, Fibroblast growth factor receptor 2; test: Inhibition of recombinant human FGFR2 using poly (Glu, Tyr) 4:1 as substrate after 60 mins by ELISA; summary of the method: as §2
[17] = biological target: Receptor tyrosine-protein kinase erbB-2 (Homo sapiens, UniProt P04626); test: Inhibition of recombinant human ErbB2 using poly (Glu, Tyr) 4:1 as substrate after 60 mins by ELISA; summary of the method: as §2
Ephrin type-A receptor 2 = Ephrin type-A receptor 2 (Homo sapiens, UniProt P29317); test: Inhibition of recombinant human EPHA2 using poly (Glu, Tyr) 4:1 as substrate after 60 mins by ELISA; summary of the method: as §2
[18] = biological target: T2, Fibroblast growth factor receptor 2; test: Inhibition of FGFR2 phosphorylation in human SNU15 cells at 0.1 to 10 nM after 2 hrs by Western blot method; assay type: cell-based
Target sequence in this assay (P21802 22-821 limits assumed): as above

[19] = biological target: T1, Fibroblast growth factor receptor 1; test: Inhibition of FGFR1 in human KG1 cells assessed as reduction of PLCgamma phosphorylation at 0.1 to 10 nM after 2 hrs by Western blot method; assay type: cell-based; conditions: KG-1
Summary of the method: (§4)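 KG-1 cells treated at indicated concentrations for 2 h, then lysed in 1× SDS sample buffer. Lysates run on 10% SDS-PAGE, transferred to nitrocellulose, and probed for phospho-FGFR, PLCγ and Erk. Detection by enhanced chemiluminescence.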
Target sequence in this assay (P11362 22-822 limits assumed): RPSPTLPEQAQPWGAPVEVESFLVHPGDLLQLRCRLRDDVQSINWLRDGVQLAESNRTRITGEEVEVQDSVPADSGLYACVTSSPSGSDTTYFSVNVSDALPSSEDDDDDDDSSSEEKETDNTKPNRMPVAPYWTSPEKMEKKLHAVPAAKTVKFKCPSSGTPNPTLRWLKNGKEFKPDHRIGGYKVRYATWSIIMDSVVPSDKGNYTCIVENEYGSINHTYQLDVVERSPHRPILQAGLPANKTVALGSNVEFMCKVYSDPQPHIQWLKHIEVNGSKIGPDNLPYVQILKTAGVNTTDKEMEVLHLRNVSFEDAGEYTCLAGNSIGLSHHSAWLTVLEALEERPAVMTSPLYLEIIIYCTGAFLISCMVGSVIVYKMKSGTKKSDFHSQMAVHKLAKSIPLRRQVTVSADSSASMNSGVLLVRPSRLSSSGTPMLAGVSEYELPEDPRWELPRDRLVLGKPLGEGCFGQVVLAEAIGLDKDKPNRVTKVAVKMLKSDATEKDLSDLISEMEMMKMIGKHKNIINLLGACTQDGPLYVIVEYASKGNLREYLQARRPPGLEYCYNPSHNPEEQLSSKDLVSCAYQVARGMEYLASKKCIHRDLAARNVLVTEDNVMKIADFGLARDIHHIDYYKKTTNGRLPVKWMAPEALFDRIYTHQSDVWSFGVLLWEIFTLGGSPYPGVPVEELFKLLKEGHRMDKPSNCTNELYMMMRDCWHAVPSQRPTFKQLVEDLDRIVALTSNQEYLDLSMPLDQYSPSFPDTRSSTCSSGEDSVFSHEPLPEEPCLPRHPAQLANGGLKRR

[20] = Oral bioavailability in Sprague-Dawley rat at 5 mg/kg; assay type: ADME, organism-based; conditions: in vivo; summary of the method: as §1
[21] = biological target: Epidermal growth factor receptor (Homo sapiens, UniProt P00533); test: Inhibition of recombinant human EGFR using poly (Glu, Tyr) 4:1 as substrate after 60 mins by ELISA; summary of the method: as §2
Mus musculus = test: Toxicity in nude mouse xenografted with human NCI-H1581 cells assessed as body weight loss at 2 to 10 mg/kg, po qd administered for 21 days measured during compound dosing; assay type: organism-based; conditions: in vivo, 504 h; summary of the method: as §3
Bcr/Abl fusion protein = Bcr/Abl fusion protein (Homo sapiens, UniProt P00519); test: Inhibition of recombinant human Bcr-Abl using poly (Glu, Tyr) 4:1 as substrate after 60 mins by ELISA; assay type: protein assay; summary of the method: as §2
cells [22] = conditions: Homo sapiens, SNU-16, 72 h
cells [23] = conditions: Homo sapiens, RT-112, 72 h
[24] = biological target: Platelet-derived growth factor receptor alpha (Homo sapiens, UniProt P16234); test: Inhibition of recombinant human PDGFRalpha using poly (Glu, Tyr) 4:1 as substrate after 60 mins by ELISA; summary of the method: as §2
[25] = biological target: T1, Fibroblast growth factor receptor 1; test: Inhibition of FGFR1 in human KG1 cells assessed as reduction of ERK phosphorylation at 0.1 to 10 nM after 2 hrs by Western blot method; assay type: cell-based; conditions: KG-1; summary of the method: as §4
Target sequence in this assay (P11362 22-822 limits assumed): as above

[26] = biological target: Hepatocyte growth factor receptor (Homo sapiens, UniProt P08581); test: Inhibition of recombinant human c-Met using poly (Glu, Tyr) 4:1 as substrate after 60 mins by ELISA; summary of the method: as §2
[27] = Cmax in Sprague-Dawley rat at 1 mg/kg, iv; assay type: ADME, organism-based; parameters: dose 1 mg/kg, route intravenous; conditions: in vivo
[28] = biological target: Vascular endothelial growth factor receptor 1 (Homo sapiens, UniProt P17948); test: Inhibition of recombinant human Flt1 using poly (Glu, Tyr) 4:1 as substrate after 60 mins by ELISA; summary of the method: as §2
NCI-H1581 [29] = test: Antiproliferative activity against FGFR1-amplified human NCI-H1581 cells after 72 hrs by CCK8/MTT assay; assay type: functional, cell-based; conditions: NCI-H1581, 72 h

C[C@@H](Oc1ccc2[nH]nc(-c3nc4cc(N5CCN(C)CC5)ccc4[nH]3)c2c1)c1c(Cl)cncc1Cl
AUC(0-inf) [1]: 799 ng·h/mL | Cmax [2]: 97.2 ng/mL | pIC50 [3]: 8.70 | pIC50 [4]: < 7.00 | Tmax [5]: 4 h | half-life [6]: 2 h | AUC(0-inf) [7]: 485 ng·h/mL | pIC50 (cells [8]): > 10.00 | clearance [9]: 33.3 mL/min/kg | pIC50 [10]: 8.21 | pIC50 [11]: 8.12 | pIC50 [12]: < 6.00 | pIC50 [13]: 9.05 | inhibition [14]: Active | inhibition in vivo at 10 mg/kg (NCI-H1581 [15]): 96.9% | pIC50 [16]: 8.70 | pIC50 [17]: < 6.00 | pIC50 (Ephrin type-A receptor 2): < 7.00 | inhibition [18]: Active | inhibition [19]: Active | bioavailability [20]: 33% | pIC50 [21]: < 6.00 | Activity (Mus musculus): Non-toxic | pIC50 (Bcr/Abl fusion protein): < 7.00 | pIC50 (cells [22]): > 10.00 | pIC50 (cells [23]): > 10.00 | pIC50 [24]: 6.11 | inhibition [25]: Active | pIC50 [26]: < 7.00 | Cmax [27]: 300 ng/mL | pIC50 [28]: < 7.00 | pIC50 (NCI-H1581 [29]): 8.38
